Test results from ChEMBL document CHEMBL4513216, “Probing the Open Global Health Chemical Diversity Library for Multistage-Active Starting Points for Next-Generation Antimalarials” (ACS Infect Dis, 2020).

Experiment: Toxicity liver stage against HepG2, at 10uM
Type: cell-based
Parameters: test concentration 10 uM, cell line HepG2-A16-CD81EGFP
Details: human, HepG2-A16-CD81EGFP cells; read-out: INHIBITION
How it was run: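 Uninfected HepG2-A16-CD81EGFP cells, 3 × 10^3 per well, 1536-well, plated on prespotted compound at 10 μM final, parasite-free screening media added to match infected plates; puromycin 10 μM positive, DMSO 0.5% negative; run in parallel with 48 h PbLuc assay at 37 °C, 5% CO2; viability by CellTiter-Glo luminescence, normalized to controls.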

SMILES	cytotoxicity at 10 µM
COCCN1CC[C@H]2OCC[C@@H](C(=O)N3CCCO3)[C@H]2C1	4.55%
O=C(c1csc(-c2ccco2)n1)N1CCOc2ncccc21	10.2%
Cc1cccc(CN2CCC(c3nnsc3S(C)(=O)=O)CC2)n1	-8.69%
CC1(C)CC2(CCO1)NC(=O)c1cc(Br)ccc1-n1nnnc12 (stereo unspecified)	5.97%
COc1cccc(N2CCN(CCC(=O)NC3CCCCC3)CC2)c1	-5.64%
CCN(C(=O)c1ccc2nncn2c1)C(C)Cc1ccc(OC)cc1 (stereo unspecified)	-5.53%
Fc1cccc(-c2nc(CN3CCCCC3Cn3cncn3)co2)c1 (stereo unspecified)	-12.8%
COc1ccccc1CN1CC(OC)CN(C(=O)CC(C)C)CC1=O (stereo unspecified)	-3.3%
CN(C)c1nc(NCCc2ccnn2C)ncc1F	-9.83%
O=C(NCCCO)Nc1ccccc1	1.52%
CCN1CC(C(=O)NCCc2csc(-c3ccncc3)n2)CCC1=O (stereo unspecified)	-11.3%
CCN(CC1CCOC1)C(=O)c1ccccc1NS(=O)(=O)CC (stereo unspecified)	-7.4%
CC(Cn1cncn1)NCc1csc2c1CCCC2 (stereo unspecified)	-1.53%
Cc1nn(CC(=O)N2CCCC2Cn2cccn2)c(C)c1Cl (stereo unspecified)	2.27%
N#Cc1cc(NC(=O)c2cc[nH]n2)ccc1N1CCC(O)CC1	-0.758%
Cc1ccc(C)c(CC(=O)NC2CCCS(=O)(=O)C2)c1 (stereo unspecified)	-7.52%
CC(NCc1ccsc1)c1ccc(OCc2nccn2C)cc1 (stereo unspecified)	-6.37%
CNS(=O)(=O)c1cccc(C(C)NCc2ccsc2)c1 (stereo unspecified)	2.45%
O=C1CO[C@H]2CCN(C(=O)c3ccc4c(c3)CCCC4)CC[C@@H]2N1	0.905%
c1ccc(Cc2noc(-c3ccc(NCC4CCCOC4)nc3)n2)cc1 (stereo unspecified)	-1.05%
Cn1cccc1-c1cc(C(=O)NCCc2nnc(N)s2)[nH]n1	-7.22%

SMILES	cytotoxicity at 10 µM
CC(=O)N1CCN(c2ccnc3c(F)cc(Br)cc23)CC1	13.6%
N#Cc1cc(NS(=O)(=O)CC2CCCCO2)ccc1F (stereo unspecified)	-14.1%
O=C(NCCC(O)c1ccccc1)c1ccco1 (stereo unspecified)	-0.749%
Fc1cc(Cl)cnc1N1CCCC(c2nccn2CC2CC2)C1 (stereo unspecified)	4.8%
Cc1ccc(=O)n(CC2(O)CCN(Cc3cnc(N(C)C)nc3)CC2)n1	-26%
Cc1cc(CN2CCN(Cc3cnc4c(c3)c(C)nn4C)CC2)on1	-12.6%
CCCc1cc(N2CCC(NCC3(O)CCN(C)CC3)CC2)nc(C)n1	-16.1%
C[C@H]1C[C@@H]2CCN(C(=O)c3cnccn3)C[C@H]2O1	2.96%
Cc1cc(C)n(CC2CCCN2Cc2c(C)noc2C)n1 (stereo unspecified)	-4.08%
CN(C)S(=O)(=O)N1C[C@@H]2C[C@H](C(=O)Nc3cccnc3)[C@H](C1)O2	-71.7%
CN(C)C(=O)N1C[C@H]2CC[C@@H](C1)N(C(=O)c1cccc(N(C)C)c1)C2	0.502%
Cc1nc2c(c(=O)n1C)CCN(C(=O)CCc1ccccc1O)CC2	0.53%
O=C1O[C@@H]2CN(Cc3cc4ccccc4s3)C[C@@H]2N1Cc1ccccn1	10.2%
CCn1cnnc1C1CCN(C(=O)COc2ccccc2)CC1	1.3%
CCN1CCN(C(=O)c2cc(F)cc3nc(C)c(C)nc23)CC1	-2.25%
CS(=O)(=O)NC1CCCN(C(=O)Nc2cccnc2N2CCCC2)C1 (stereo unspecified)	-131%
COc1ccc(-c2noc(C3=NN(C)C(=O)CC3)n2)cc1OC	-0.51%
CCc1cnc(N2C[C@H]3CN(Cc4ccc(OC)cc4)C(=O)[C@H]3C2)nc1	11.6%
Cn1cccc1C(=O)NCc1ccnc(C2CCCOC2)n1 (stereo unspecified)	3.41%
CCc1cnc(CN(C(C)=O)C2CCN(CCc3cnn(C)c3)C2)o1 (stereo unspecified)	-5.85%
Cc1occc1C(=O)N1CC[C@@H](N2CCOCC2)[C@@H]1Cc1ccccc1	-4.09%

SMILES	cytotoxicity at 10 µM
CCc1ncc(C(=O)N(CCOC)Cc2nccs2)cn1	-1.47%
O=C(NC1CCCC1)c1nc2c(o1)CN(C(=O)CO)C2	10%
CCc1nc(C2CCCN2CCCSC)no1 (stereo unspecified)	-6.57%
O=C(NC[C@H]1OC[C@@H](NC2CCC(F)(F)CC2)[C@@H]1O)C1CC1	-1.39%
Cc1ccc(CN2CCC3(CC2)CCN(Cc2ccco2)CC3)cc1	2.44%
COc1ncccc1C(=O)N1CCCC(n2ccnc2)C1 (stereo unspecified)	-5.1%
CC(C)(C)C(=O)NCCC(=O)NS(=O)(=O)c1ccc2c(c1)OCCO2	-3.81%
COc1ccc(NC(=O)CSc2ccc3nncn3n2)c(OC)c1	3.94%
CC(=O)NC(C)C(=O)Nc1ccc(OCc2cccc(F)c2)cc1C (stereo unspecified)	0.305%
CCOC(=O)CNC(=O)NCc1cccn1Cc1ccccc1	9.71%
Cc1cnn(C2CN(CCOc3ccccc3C#N)C2)c1	-8.88%
COc1ccc(C(=O)N2CC[C@@H]3[C@H](CC2)N(C)CCS3(=O)=O)cc1	-117%
Cc1nn(C)c(C)c1C1COCCN1C(=O)CCc1ccccc1 (stereo unspecified)	-0.284%
CCO[C@@H]1CCN(C(=O)c2cnc(C)cn2)[C@@H]1Cc1cnn(C)c1	-72.7%
COc1cc(N2CCC3(C2)CN(c2cccnc2)C(=O)CN3C)ncn1 (stereo unspecified)	-107%
COCC(=O)NCc1cc(=O)n2c(n1)CN(Cc1cccs1)CCC2	-96.5%
O=C(NC1CCCC1)c1ccc(C2CCCNC2)nc1 (stereo unspecified)	-13.7%
Cc1cc(CNC(=O)N(Cc2ccc(F)cc2F)C2CC2)no1	-18.5%
CN(C(=O)CSc1ncc[nH]1)C1CC1	7.97%
CN1N=C(c2nc(Cc3cccc(Br)c3)no2)CCC1=O	-6.09%
CC(C)c1nn(C)c(N(C)C)c1CNC1CCN(CC2CC2)CC1	8.96%

SMILES	cytotoxicity at 10 µM
CC(C)n1ccc(C(=O)NCC(O)c2c(Cl)cccc2Cl)n1 (stereo unspecified)	1.81%
COc1c(F)cc(NCC(=O)NC(C)(C#N)C2CC2)cc1F (stereo unspecified)	-3.82%
OCCc1cc(C2CCCN2c2ncccn2)n[nH]1 (stereo unspecified)	5.56%
CSc1ncc(CN2CC(Oc3c(C)cccc3C)C2)cn1	10.3%
O=C(Cc1cccc(F)c1F)NS(=O)(=O)c1ccc(Cl)cn1	0.545%
FC(F)(F)c1cccc(CN2CCOC[C@H](Oc3cccnc3)C2)c1	7.74%
CC(CN1CCOCC1)NC(=O)Nc1cccnc1-n1cccn1 (stereo unspecified)	-1.7%
CC(=O)NCc1nccnc1C1CCN(C(=O)c2cc[nH]n2)CC1	-6.74%
Cn1ccnc1CN1CCN2C[C@H](Oc3cccc(F)c3)C[C@H]2C1	13.6%
Cc1c(C)n2c(SCC(=O)N3CCCCC3)nnc2[nH]c1=O	3.33%
Cc1ccccc1N1CCCN(c2ccncn2)CC1	24.9%
Cc1nn(C)c2cnn(CCCNS(=O)(=O)Cc3ccccc3)c12	0.999%
COc1ccc(C(=O)N(CCC#N)Cc2ccccn2)cc1	13.1%
CC(=O)c1cccc(NC(=O)CCn2nc(-c3cccs3)oc2=O)c1	-4.47%
O=C(NCc1cc[nH]n1)NCC(O)c1ccc(F)cc1F (stereo unspecified)	1.78%
Cc1nc(NC(=O)OC(C)(C)C)sc1C(=O)O	7.89%
CCCS(=O)(=O)N1CCC2(CC1)CN(CC1CCOC1)c1ccccc12 (stereo unspecified)	-101%
COc1ccc(C)cc1CC(=O)NS(=O)(=O)c1ccc(C(N)=O)cc1	8%
